High-throughput results as filed in PubChem BioAssay.
In the library only some 2.9% were active in any assay of this set; here they are far more common.
Cneo AK release: Cryptococcus neoformans cell lysis inducers, primary screen, AK release luminescence, single concentration | AID 651654, 2012 | hit rate 0.2% among 360,000 | C. neoformans lysis, adenylate kinase release luminescence, 4 h; normalised: neutral wells 0, clomiphene wells 100 | lysis activity, % at 15 µM;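 active = mean lysis activity across replicates of at least 80%, whatever share of replicates individually reach that level; inactive = mean lysis activity below 80%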
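Test system: log-phase Cryptococcus neoformans yeast cells. Input: 5 × 10^6 yeast cells/mL. Medium: fresh YPD growth medium. Doses: single dose. Incubation: static 4 h at 37 °C with compound, 1 h detection. Measured by: luminescent adenylate kinase detection reagent. Read-out: signal increase indicating cell lysis. Benchmarks: Clomiphene.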
Vif imaging: HIV Vif self-association inhibitors, primary screen, imaging, HEK293T, single point; HEK293T cells, Vif self-association by quenched fluorescence, 24 h; inhibition, % at 7.49 µM; hit rate 0.35% among 340,000; in the data active = inhibition above about 50%, passing the limit was not always enough
FGF22 binding: binders of human FGF22 protein, primary screen, FGF22 synaptogenesis inhibitor project, biophysical, thermal shift, single point. activity (Tm shift, normalised), % at 9.99 µM. recombinant FGF22 thermal shift, SYPRO orange fluorescence; percent of sucrose octasulfate shift, DMSO zero. AID 651658, 2012. hit rate 1.5% among 340,000. Fibroblast growth factor 22 (Homo sapiens), Q9HCT0;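 active = mean Tm shift, scaled 0 neutral to 100 positive control, at about 1.3% or above, every replicate too, limit read from the data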
Target sequence (Q9HCT0 whole entry, looked up): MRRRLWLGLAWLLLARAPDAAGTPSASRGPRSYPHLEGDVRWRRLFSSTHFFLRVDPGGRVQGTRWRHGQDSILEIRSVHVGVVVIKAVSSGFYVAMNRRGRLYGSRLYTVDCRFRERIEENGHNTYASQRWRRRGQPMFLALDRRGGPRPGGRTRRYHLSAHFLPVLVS
rRNA inh HTS: reduced GFP signal of wild-type E. coli, primary screen, bacterial rRNA inhibitor project, GFP/RFP fluorescence, OD600, single point; E. coli WT GFP vs humanized-ribosome RFP mutants, 24 h; active compounds read low; DMSO median 0, no signal -100; GFP signal change (wild-type ribosome), % (concentration not given with the values); hit rate 1.6% among 350,000;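 active = significant combined selectivity score with lowered wild-type GFP, culture density cut under 30%, mutant RFP and density less affected; inactive = any of these conditions unmet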
PGC1a acetyl inh: inhibitors of PGC1a acetylation signal, primary screen, cell-based, U2OS, AlphaScreen, inhibitor mode; AlphaScreen anti-acetyl-lysine; with virally co-expressed GCN5 acetyltransferase; inhibition, % at 15.6 µM; hit rate 0.17% among 350,000; AID 651687, 2012;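 active = every replicate shows inhibition of at least 40%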;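 also: 0% = neutral control wells and 100% = positive control wells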
PglD DTNB: C. jejuni PglD acetyltransferase inhibitors, primary screen, biochemical, DTNB colorimetric, single point | purified PglD enzyme, DTNB colorimetric CoA detection | AID 602405, 2012 | UDP-N-acetylbacillosamine N-acetyltransferase PglD (Campylobacter jejuni) | inhibition, % at 12.5 µM | hit rate 0.098% among 360,000; in the data active = inhibition above about 16%, passing the limit was not always enough
Active calls of the source: *; / = no result shown.

SMILES	Cneo AK release	Vif imaging	FGF22 binding	rRNA inh HTS	PGC1a acetyl inh	PglD DTNB
c1ccc(Nc2ccc3c4c(cccc24)CC3)cc1	-3	111*	/	/	-21	7
C/C(=N\NC(=O)CN1CCCCC1)c1ccccc1O	-3	3	0	8	44*	-4
COc1cccc(NC(=O)NCCc2ccc(Cl)cc2)c1	-1	4	1	-24*	/	3
CCOc1ccc(N2C(=O)CC(Cc3ccc(Br)cc3)C2=O)cc1 (stereo not drawn)	-1	-4	0	6	71*	2
CCC(=O)N1CCc2cc(Br)cc(S(=O)(=O)N(C)c3ccc(OC)cc3OC)c21	2	11	43*	-30*	10	-2
COc1ccc(OC)c(NC(=O)COC(=O)c2ccc(S(=O)(=O)N3CCCCC3)cc2)c1	0	31	45*	6	-4	-2
COc1ccc(NC(=O)CN(c2ccccc2)S(=O)(=O)c2ccccc2)c(OC)c1	0	0	0	-24*	-8	-2
CCCC(=O)NC(c1ccc(OC)c(OC)c1)c1cc(Cl)c2cccnc2c1O (stereo not drawn)	/	0	43*	10	9	/
COc1ccc(-c2ccc(SCc3ccccn3)nn2)cc1OC	/	2	0	-17	/	/
C[C@H](CO)N1C[C@H](C)[C@H](CN(C)C(=O)C2CCOCC2)Oc2ncc(C#Cc3cccc(F)c3)cc2C1=O	/	/	/	7	3	/
CC(C)CSc1n[nH]c(=S)s1	/	-3	43*	-6	/	/
OCCNCCSc1ccc(Cl)cc1	/	4	43*	/	/	/
O=C(C[C@H]1CC[C@H](NC(=O)CC2CC2)[C@@H](CO)O1)NCc1ccc(-c2ccccc2)cc1	2	/	0	0	-1	-2
CCOc1ccc(N2C(=O)CC(Sc3nc(O)c(CC)c(=O)[nH]3)C2=O)cc1 (stereo not drawn)	0	-3	0	-39*	-1	1
CC1(C(=O)Nc2cccc(C#N)c2)CCN1C(=O)CCc1ccccc1 (stereo not drawn)	2	37	0	-4	44*	1
C/C=C/c1ccc([C@H]2[C@@H](CO)N3CCCCN(C(=O)Nc4cc(F)ccc4F)C[C@@H]23)cc1	54	/	0	-2	11	3
Cc1cccc2sc(NC(=O)CN3C(=O)NC4(CCCC4)C3=O)nc12	0	/	0	-12	-5	-2
Fc1ccc(N2CCN(c3nc(CN4CCOCC4)nc4scc(-c5ccccc5)c34)CC2)cc1	/	-4	0	-25*	/	/
COc1cc(/C=C2/SC(=S)N(Cc3ccccc3)C2=O)ccc1OS(C)(=O)=O	-2	-7	0	9	-5	1
O=C(O)COc1ccc(Cl)cc1C1CCCCC1	0	11	43*	-2	15	3
N#C/C(=C(/O)COC(=O)c1ccc(O)cc1)c1nc2ccccc2[nH]1	-1	2	0	-5	-2	3
COC(=O)N/N=C/c1cn(Cc2c(Cl)cccc2Cl)c2ccccc12	/	/	0	-19	5	/
O=C(O)CCC(=O)NCc1c(Cl)cccc1Sc1ccc(Cl)cc1	3	-4	0	-25*	6	1
COC(=O)c1ccc2nc(-c3ccccc3)c(Cc3cccc(F)c3)n2c1	/	/	0	-27	/	/
Cc1cc(C)c(NC(=O)c2ccccc2CCc2ccccc2)c(C)c1	-3	-3	/	/	-40	3
